These results are taken from ChEMBL document CHEMBL1955787, “Design and synthesis of novel magnolol derivatives as potential antimicrobial and antiproliferative compounds” (Eur J Med Chem, 2012).

Each structure is given as a SMILES string. Converted amounts (≈) assume the structure as drawn. The source made the active and inactive calls. No cut-off for these calls is given here. Some results are limits rather than exact numbers.

Assay [1] concerns Staphylococcus aureus. Kind of assay: Antibacterial activity against Staphylococcus aureus ATCC 29213 after 24 hrs by micro dilution method. In kind it is functional. The settings on record: ATCC 29213, 24 h. The method, boiled down:
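Broth microdilution in Mueller Hinton broth. Inoculum from a 24 h culture in saline, set to 0.5 McFarland and diluted to a final 5 × 10^6 CFU mL-1. Two-fold serial dilutions, final 0.25–256 µg mL-1. Incubated 37 °C for 24 h and read visually. MIC is the lowest concentration with no turbidity.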

For the next assay, the system named is PC-3. Kind of assay: Antiproliferative activity against human PC3 cells after 48 hrs by sulforhodamine B assay. Type of assay: functional, cell-based. Conditions: PC-3, 48 h. The method, boiled down:
(§1)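 Sulforhodamine B assay following NCI guidelines. Log-phase cells seeded at 10^4 cells/well and allowed to attach for 24 h at 37 °C, 5% CO2. Exposed 48 h to 1:10 serial dilutions, four replicate wells per condition. Fixed with 50% cold TCA for 1 h at 4 °C, stained, dye dissolved in tris buffer, OD read at 540 nm. Blank-subtracted growth expressed relative to untreated (100%) and reported as IC50.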

Assay [2] deals with HL-60. Nature of the assay: Cell cycle arrest in human HL60 cells assessed as accumulation at sub-G1 phase at 1 uM after 24 hrs using propidium iodide staining by flow cytometry. In kind it is functional. A digest of the protocol: (§2)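 Cell-cycle (sub-G1) profiling of HL-60 cells at 1 × 10^6 per well, treated 24 h at 1, 10, 30 or 100 µM. Washed in ice-cold PBS, fixed in 70% ethanol at -20 °C for 30 min. Treated with RNase A (0.1 mg/mL) at 37 °C for 30 min, then propidium iodide (50 µg/mL) for 30 min on ice in the dark. Read with doublet discrimination and 488 nm excitation.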
(In general: In flow cytometry, cells or beads pass a laser one at a time.)

The subject of assay [3] is Enterococcus. Kind of assay: Antibacterial activity against vancomycin-resistant Enterococcus treated for 24 hrs followed by compound treated at 2 to 16 times MIC measured after 24 hrs by micro dilution method. Type of assay: functional. The method, boiled down: (§3)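 MBC taken from the same 24 h microdilution plates (Mueller Hinton broth, final inoculum 5 × 10^6 CFU mL-1, 37 °C). […] Spots were incubated 24 h and colonies counted. MBC is the lowest concentration giving a 3 log drop from the starting inoculum.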

Assay [4] has as its system Staphylococcus aureus. Nature of the assay: Antibacterial activity against methicillin-resistant Staphylococcus aureus 15187 treated for 24 hrs followed by compound treated at 2 to 16 times MIC measured after 24 hrs by micro dilution method. In kind it is functional. Conditions: Staphylococcus aureus, 15187, 24 h. A digest of the protocol: as §3
Another assay deals with Candida albicans. Kind of assay: Antifungal activity against Candida albicans ATCC 90028. Type of assay: functional.
Assay [5] concerns HL-60. Nature of the assay: Cell cycle arrest in human HL60 cells assessed as accumulation at sub-G1 phase after 24 hrs using propidium iodide staining by flow cytometry. Type of assay: functional, cell-based. The method, boiled down:
as §2

Assay [6] relates to HL-60. Kind of assay: Cell cycle arrest in human HL60 cells assessed as accumulation at sub-G1 phase at 100 uM after 24 hrs using propidium iodide staining by flow cytometry. Type of assay: functional. A digest of the protocol: as §2
Assay [7] deals with HL-60. Nature of the assay: Cell cycle arrest in human HL60 cells assessed as accumulation at sub-G1 phase at 30 uM after 24 hrs using propidium iodide staining by flow cytometry. Type of assay: functional. The method, boiled down: as §2
The test system of assay [8] is HL-60. Nature of the assay: Cell cycle arrest in human HL60 cells assessed as accumulation at sub-G1 phase at 10 uM after 9 hrs using propidium iodide staining by flow cytometry. Type of assay: functional. The method, boiled down: (§4)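 Time-course sub-G1 analysis of HL-60 cells exposed to 10 µM and sampled at 0, 6, 9, 18 and 24 h. Ethanol fixation, RNase A and propidium iodide staining as for the dose series, then flow cytometric DNA content at 488 nm excitation.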

In assay [9] the test system is HL-60. Nature of the assay: Cell cycle arrest in human HL60 cells assessed as accumulation at sub-G1 phase at 10 uM after 6 hrs using propidium iodide staining by flow cytometry. Type of assay: functional. The method, boiled down: as §4
Assay [10] concerns Staphylococcus aureus. Kind of assay: Antibacterial activity against Staphylococcus aureus ATCC 29213 treated for 24 hrs followed by compound treated at 2 to 16 times MIC measured after 24 hrs by micro dilution method. Type of assay: functional. The settings on record: ATCC 29213, 24 h.
The subject of assay [11] is HL-60. Nature of the assay: Cell cycle arrest in human HL60 cells assessed as accumulation at sub-G1 phase at 10 uM after 18 hrs using propidium iodide staining by flow cytometry. In kind it is functional. The method, boiled down: as §4
The test system of a further assay is MOLT-4. Kind of assay: Antiproliferative activity against human MOLT4 cells after 48 hrs by sulforhodamine B assay. Type of assay: functional, cell-based. Conditions: MOLT-4, 48 h. A digest of the protocol: as §1
(In SRB staining, fixed cells bind dye roughly in proportion to their protein.)

The next assay concerns Aspergillus fumigatus. Nature of the assay: Antifungal activity against Aspergillus fumigatus LSI-II. In kind it is functional.
The subject of assay [12] is HL-60. Nature of the assay: Cell cycle arrest in human HL60 cells assessed as accumulation at sub-G1 phase at 10 uM after 24 hrs using propidium iodide staining by flow cytometry. In kind it is functional. A digest of the protocol: as §4
Assay [13] deals with HL-60. Nature of the assay: Cell cycle arrest in human HL60 cells assessed as accumulation at sub-G1 phase at 10 uM after 3 hrs using propidium iodide staining by flow cytometry. Type of assay: functional.
The subject of assay [14] is HL-60. Kind of assay: Induction of apoptosis in human HL60 cells assessed as DNA discrete ladder pattern formation at 5 to 30 uM after 24 hrs using ethidium bromide staining by agarose gel electrophoresis analysis. Type of assay: functional, cell-based.
Assay [15] deals with Enterococcus. Kind of assay: Antibacterial activity against vancomycin-resistant Enterococcus after 24 hrs by micro dilution method. Type of assay: functional. A digest of the protocol:
(§5)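 Broth microdilution in Mueller Hinton broth, two-fold serial dilutions, final 0.25 to 256 µg mL-1. Inoculum from 24 h culture in saline, set to 0.5 McFarland, diluted to a final 5 × 10^6 CFU mL-1. Plates held at 37 °C for 24 h and read by eye. MIC is the lowest concentration with no turbidity.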

The test system of assay [16] is HL-60. Nature of the assay: Antiproliferative activity against human HL60 cells after 48 hrs by sulforhodamine B assay. The settings on record: HL-60, 48 h. Type of assay: functional, cell-based. The method, boiled down: as §1
Assay [17] has as its system Staphylococcus aureus. Kind of assay: Antibacterial activity against methicillin-resistant Staphylococcus aureus 15187 after 24 hrs by micro dilution method. Type of assay: functional. The settings on record: Staphylococcus aureus, 15187, 24 h. The method, boiled down: as §5

By MIC is commonly meant the least concentration at which growth counts as inhibited. One may read the IC50 as the concentration at which inhibition is half-maximal. Read a low IC50 as greater potency in that assay. Usually MBC stands for the lowest tested concentration that kills the bacteria rather than only halting them.

With `CCCCc1cc(I)c(O)c(-c2cc(CCCC)cc(I)c2O)c1`, the minimal inhibitory concentration (MIC) in the assay on Staphylococcus aureus [1], in the assay with Enterococcus [15] and against Staphylococcus aureus [17] was 4 µg/mL (≈ 7.27 µM) each time. Further, the results for the half-maximal inhibitory concentration (IC50) in the assay with PC-3, in the assay on MOLT-4 and in the assay with HL-60 [16] were 2 µM, 10 µM and 2 µM, respectively. In addition, the Activity in the assay on HL-60 [2] is 12%; in the assay with HL-60 [5], “Dose-dependent effect”; in the assay on HL-60 [6], 78%; in the assay on HL-60 [7], 67%; in the assay with HL-60 [8], 33%; in the assay on HL-60 [9] it was 21%. For the same molecule, the Activity with HL-60 [11] turned out to be 44%; in the assay with HL-60 [12], 52%; in the assay with HL-60 [13] it was 14%. Further, the figures for the MBC against Enterococcus [3], against Staphylococcus aureus [4] and against Staphylococcus aureus [10] were 8 µg/mL (≈ 14.5 µM), 4 µg/mL (≈ 7.27 µM) and 4 µg/mL (≈ 7.27 µM), respectively. For the same molecule, the MIC entry in the assay on Candida albicans and in the assay on Aspergillus fumigatus was “inactive” throughout. For the same molecule, in the assay with HL-60 [14], the outcome was Active.
As to `C=CCc1cc(O)c(O)c(-c2cc(CC=C)cc(OC)c2O)c1`, the values for the MIC against Staphylococcus aureus [1], with Enterococcus [15] and against Staphylococcus aureus [17] were 16 µg/mL (≈ 51.2 µM), 32 µg/mL (≈ 102 µM) and 16 µg/mL (≈ 51.2 µM), respectively. In addition, the IC50 in the assay with PC-3, with MOLT-4 and with HL-60 [16] was more than 100 µM throughout. Further, the MBC was 128 µg/mL (≈ 410 µM) in the assay on Enterococcus [3], 64 µg/mL (≈ 205 µM) with Staphylococcus aureus [4] and 16 µg/mL (≈ 51.2 µM) against Staphylococcus aureus [10]. The MIC result in the assay on Candida albicans and in the assay on Aspergillus fumigatus was “inactive” throughout.
As to `CCCc1ccc(O)c(-c2cc(CCC)cc(Cl)c2O)c1`, the MIC with Staphylococcus aureus [1], against Enterococcus [15] and with Staphylococcus aureus [17] was more than 256 µg/mL each time. Also, the IC50 in the assay on PC-3 was more than 100 µM; in the assay with MOLT-4 it was more than 100 µM; in the assay with HL-60 [16], 85 µM. Besides, the minimal bactericidal concentration (MBC) against Enterococcus [3], in the assay with Staphylococcus aureus [4] and in the assay on Staphylococcus aureus [10] was more than 256 µg/mL each time. The MIC entry with Candida albicans and in the assay on Aspergillus fumigatus was “inactive” in each case.
